An excerpt weighted towards active compounds, which were near 2.9% of everything screened.
TRPC4 act: activators of mouse TRPC4 channel; Q9QUQ5; AID 2237; B-score at 10 µM; HEK293 TRPC4beta/mu-opioid, Fluo4 calcium fluorescence; active compounds read high; 0.49% of 310,000 active;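 active means B-score above 5 SD of library B-scores, and initial fluorescence ratio not above library mean plus 5 SD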;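 further: positive B-score marks a calcium rise read as TRPC4 activation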
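Material: TRPC4beta and mu-opioid receptor HEK293 stable cells | Incubation: 45 min room-temperature Fluo4 loading, 110 s read | Detection: Kinetic Fluo4 calcium fluorescence | Measure: Integrated baseline-normalised fluorescence ratio, converted to per-well B score | Benchmarks: Low control buffer alone, high control maximal DAMGO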
TRPC6 inh: inhibitors of mouse TRPC6 channel. Q61143. HEK293-TRPC6, membrane potential dye, ACh-evoked depolarization; active compounds read low. B-score at 10 µM. 1.1% of 310,000 active;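 active means B-score under library mean minus 3 SD, initial fluorescence not abnormally high, positive integrated signal ratio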;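 further: B-score derived from integrated fluorescence ratio over the kinetic read; more negative B-score means stronger inhibition of depolarization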
Kir21 block: blocks the mouse Kir2.1 inward-rectifier potassium channel. B-score at 10 µM. P35561. AID 1672. HEK293-Kir2.1, FluxOR thallium flux fluorescence; active compounds read low. 0.85% of 310,000 active;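 active means fluorescence ratio B-score at or below minus 3 SD of library scores, with starting-brightness B-score within 2 SD, cut at about -4.2 in these data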;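 further: channel flux triggered by added potassium and thallium sulfate stimulus; B-score of peak minus minimum fluorescence over baseline after thallium stimulus; more negative B-score means stronger Kir2.1 block with less thallium influx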
Target sequence (P35561 whole entry, looked up): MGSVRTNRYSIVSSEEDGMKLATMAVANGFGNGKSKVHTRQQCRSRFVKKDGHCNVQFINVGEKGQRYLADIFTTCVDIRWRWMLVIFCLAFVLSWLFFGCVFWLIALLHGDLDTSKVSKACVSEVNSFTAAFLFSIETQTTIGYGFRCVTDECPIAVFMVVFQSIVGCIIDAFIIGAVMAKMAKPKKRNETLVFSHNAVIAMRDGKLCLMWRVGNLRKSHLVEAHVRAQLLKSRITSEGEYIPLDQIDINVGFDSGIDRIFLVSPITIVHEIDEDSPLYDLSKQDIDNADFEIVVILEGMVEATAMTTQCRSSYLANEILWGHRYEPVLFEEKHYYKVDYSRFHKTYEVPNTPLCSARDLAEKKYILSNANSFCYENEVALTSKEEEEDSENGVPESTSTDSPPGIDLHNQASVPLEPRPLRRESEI
TRPC4 potent: allosteric potentiators of mouse TRPC4 channel | HEK293 TRPC4beta/mu-opioid, DAMGO EC20, Fluo-4 Ca2+ flux; active compounds read high | 0.42% of 310,000 active | B-score at 10 µM | AID 2227;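 active means B-score of calcium response area above 5 SD of library B-scores, with initial fluorescence ratio within 5 SD of library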
TRPC6 act: activates the mouse TRPC6 cation channel | 0.13% of 310,000 active | HEK293-TRPC6 membrane potential dye fluorescence; active compounds read high | B-score at 10 µM | AID 2550 | Q61143;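 active means B-score of the integrated fluorescence ratio above library mean plus 3 SD, and starting fluorescence ratio within library mean plus 5 SD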;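 further: higher score means more depolarization so channel activation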
TRPC4 inh: TRPC4 (mouse) channel inhibition; HEK293 TRPC4beta/mu-opioid, DAMGO-evoked Fluo4 calcium flux; active compounds read low; B-score at 10 µM; 0.39% of 300,000 active;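 active means B-score over 3 SD under the library average, no early fluorescence shift, positive overall ratio signal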
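Assay system: TRPC4beta/mu-opioid receptor HEK293 cell line; compound dosing: single concentration per test compound; detection: Fluo4 Ca2+ flux fluorescence; evaluation: per-well B score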
TRPC4 spec 2: second selectivity test of TRPC6 inhibitors: effect on mouse TRPC4; shares compounds with TRPC6 inh; HEK293 TRPC4/MOR, membrane potential dye fluorescence; channel activated by saturating DAMGO dose; inhibition, % at 10 µM; 42% of 920 active;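 active means compounds whose fluorescence signal differed from control wells by over 3 SD, either direction, in both duplicate plates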
TRPC4 spec: mouse TRPC4 off-target activity of TRPC6 inhibitors; shares compounds with TRPC6 inh; HEK293 TRPC4/mu-opioid, membrane potential fluorescence; activity change, negative = inhibition, % at 10 µM; 61% of 920 active; AID 2777;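 active means rise or fall in signal beyond 3 SD of buffer-only wells in both replicate plates, either sign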;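 further: integrated kinetic ratio of fluorescence range over baseline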
HEK293 MPD ctr 2-1: second check of TRPC6 inhibitor effects in parental HEK293 cells. shares compounds with TRPC6 inh. parental HEK293 membrane potential dye fluorescence; maximal acetylcholine challenge after compound addition. signal change vs control, % at 10 µM. 31% of 920 active;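 active means membrane potential signal moving either way by over 3 SD of the maximum-effect control, in both duplicate plates, meaning non-specific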
HEK293 MPD ctr-1: counter-screen for TRPC6 inhibitors: effect in parental HEK293 cells; membrane potential signal change, % at 10 µM; parental HEK293 membrane potential dye fluorescence; shares compounds with TRPC6 inh; AID 2780; 60% of 920 active;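 active means membrane potential signal shifting up or down by more than 3 SD of buffer-only wells, on both duplicate plates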
HEK293 MPD ctr-2: checks TRPC6 modulator effects in parental HEK293 cells; shares compounds with TRPC6 inh; membrane potential dye fluorescence; membrane potential signal change, % at 10 µM; 51% of 2,400 active; AID 488924;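 active means membrane potential signal moves up or down beyond 5 SD from buffer-only wells, on both duplicate plates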
HEK293 MPD ctr 2-2: second counter-screen for TRPC6 modulators: effect in parental HEK293 cells; shares compounds with TRPC6 inh; membrane potential dye fluorescence; after compound, maximal acetylcholine stimulation; inhibition, % at 10 µM; 14% of 2,400 active; AID 488926;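 active means membrane potential signal drops by more than 5 SD from the mean control signal, in both duplicate plates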
TRPC4/MOR mod: mouse TRPC4 off-target activity of TRPC6 modulators. shares compounds with TRPC6 inh. HEK293 TRPC4/mu-opioid, membrane potential fluorescence. percent change from control (negative = decrease, positive = increase), % at 10 µM. 69% of 2,400 active;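 active means membrane potential signal moved up or down beyond 5 SD of buffer control wells, in both duplicate plates, actives on both sides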
TRPC4/MOR inh 2: second selectivity test of TRPC6 modulators against mouse TRPC4; shares compounds with TRPC6 inh; HEK293 TRPC4/mu-opioid, membrane potential dye fluorescence; stimulated with maximal-effect DAMGO; inhibition, % at 10 µM; 55% of 2,400 active; AID 488928;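 active means drop in membrane potential signal beyond 5 SD of the control wells in both duplicate plates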;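 further: TRPC4 counter screen for TRPC6 hits run under conditions tuned for TRPC6 not TRPC4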
TRPC6 block conf: mouse TRPC6 inhibitor confirmation; shares compounds with TRPC6 inh; HEK293-TRPC6, membrane potential dye, ACh-evoked depolarization; inhibition, % at 10 µM; 43% of 3,300 active; AID 488960;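 active means fluorescence ratio falls more than 5 SD below the full-stimulation control mean, in both duplicate runs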;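 further: integrated fluorescence ratio of peak minus minimum over baseline after agonist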
TRPC6 act confirm: confirmation of mouse TRPC6 activators; 11% of 2,800 active; HEK293-TRPC6 membrane potential dye fluorescence, FDSS; activation, % at 10 µM; shares compounds with TRPC6 inh;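 active means ratio signal rise beyond 5 SD above unstimulated control wells' mean, seen in both duplicate runs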
Hits are given with their value; i = inactive; nt = not tested or not shown.

SMILES	TRPC4 act	TRPC6 inh	Kir21 block	TRPC4 potent	TRPC6 act	TRPC4 inh	HEK293 MPD ctr-2	HEK293 MPD ctr 2-2	TRPC4/MOR mod	TRPC4/MOR inh 2	TRPC6 block conf	TRPC6 act confirm	others
CN(Cc1ccccc1F)Cc1cc(=O)oc2cc(O)c(Cl)cc12	i	i	i	i	i	i	nt	nt	nt	nt	nt	nt
CCN(CC)CCC(=O)N1c2ccccc2Sc2ccc(Cl)cc21	i	-5.37	i	i	i	i	216.5%	i	35.0%	45.5%	78.5%	nt
Cc1cc(NCCCN2CCOCC2)n2nc(C)c(-c3ccccc3)c2n1	i	-6.1	i	i	i	i	-171%	i	-31%	38%	i	i
CCN1CCN(c2cc(C)c3cc(NC(=O)c4cccs4)ccc3n2)CC1	i	-5.3	i	i	i	i	i	i	i	i	i	i
CC(C)N1CCc2c(sc(NC(=O)CCS(=O)(=O)c3ccccc3)c2C(N)=O)C1	i	i	i	i	i	i	nt	nt	nt	nt	nt	nt
CCCCN(C)C(=O)CSc1nc(NCc2ccc(OC)cc2)c2ccccc2n1	i	-9.7	i	i	i	i	nt	nt	nt	nt	i	i	TRPC4 spec 2=68%;TRPC4 spec=4.6%;HEK293 MPD ctr 2-1=i;HEK293 MPD ctr-1=6.4%
CC(=O)N1CCN(C(c2ccccc2)c2ccccc2)CC1	i	i	i	i	i	i	nt	nt	nt	nt	nt	nt
CCOC(=O)C1(Cc2cccc(OC)c2)CCN(Cc2ccccc2)CC1	i	i	i	i	i	i	nt	nt	nt	nt	nt	nt
CCOc1cc(CNCc2ccccc2)ccc1OCc1ccc(Cl)cc1	i	i	i	i	i	i	nt	nt	nt	nt	nt	nt
CCCN1C2CCCC1CC(NC(=O)Nc1ccc(C(C)C)cc1)C2 (centres undefined)	i	i	i	i	i	i	nt	nt	nt	nt	nt	nt
CC(=N)c1c(O)c2ccccc2oc1=O	i	i	i	i	i	i	nt	nt	nt	nt	nt	nt
Cc1cc(C2=NNC(=Nc3ccc(S(=O)(=O)N4CCOCC4)cc3)SC2)c(C)n1C	i	i	i	i	i	i	nt	nt	nt	nt	nt	nt
COc1ccc(-c2cc(C(=O)N3CCCC3)c3ccccc3n2)cc1	i	i	i	i	i	i	nt	nt	nt	nt	nt	nt
Cc1ccc(C)c(S(=O)(=O)N2CCN(C(C)C(=O)Nc3ccccc3-c3ccccc3)CC2)c1 (centres undefined)	i	i	i	i	i	i	nt	nt	nt	nt	nt	nt
Cc1cccc(Sc2nc(-c3ccccc3)ccc2C#N)c1	i	i	i	i	i	i	nt	nt	nt	nt	nt	nt
O=C(CCN1C(=O)c2ccccc2C1=O)Nc1ccccc1C(F)(F)F	i	-7.3	i	i	i	i	nt	nt	nt	nt	i	i	TRPC4 spec 2=i;TRPC4 spec=i;HEK293 MPD ctr 2-1=i;HEK293 MPD ctr-1=i
c1ccc(-c2n[nH]c3c2CCC3)cc1	i	i	i	i	i	i	nt	nt	nt	nt	nt	nt
CC(=O)c1c(C)nc2cc(Cl)ccc2c1N	i	-5.8	i	i	i	i	-66%	i	-12%	32%	i	i
CCCCn1c2ccc(C)cc2c2nnc(SCCN3CCCCC3)nc21	i	-5.8	i	i	i	i	i	i	i	66%	45%	i
O=C(Nc1ccccc1N1CCN(C(=O)c2ccc(Cl)cc2)CC1)c1ccc([N+](=O)[O-])o1	i	i	i	i	i	i	nt	nt	nt	nt	nt	nt
CC1=NN(c2ccccc2)C(=O)/C1=C\c1c(C)[nH]n(-c2ccccc2)c1=O	i	i	i	i	i	i	nt	nt	nt	nt	nt	nt
O=C(Nc1ccc(F)cc1)c1ccccc1Oc1ccc(C(F)(F)F)cc1[N+](=O)[O-]	i	-5.34	i	i	i	i	i	i	i	35.0%	i	i
C=CCn1c(CSCc2ccc(C)cc2)nnc1SCC(=O)NCc1ccccc1	i	i	i	i	i	i	nt	nt	nt	nt	nt	nt
COc1cccc(C(=O)C2CCCN(Cc3cccn3-c3ccccn3)C2)c1 (centres undefined)	i	-5.9	i	i	i	-7	146%	i	14%	84%	60%	nt
CC(NC(=O)CN1C(=O)NC(C)(c2cccc3ccccc23)C1=O)c1ccccc1 (centres undefined)	i	i	i	i	i	i	nt	nt	nt	nt	nt	nt
SMILES	TRPC4 act	TRPC6 inh	Kir21 block	TRPC4 potent	TRPC6 act	TRPC4 inh	HEK293 MPD ctr-2	HEK293 MPD ctr 2-2	TRPC4/MOR mod	TRPC4/MOR inh 2	TRPC6 block conf	TRPC6 act confirm	others
CCOC(=O)c1c(NC(=O)/C=C/C(=O)O)sc(C)c1-c1ccc(C(C)(C)C)cc1	i	i	i	i	14	-10	i	i	18%	50%	i	30%
Cc1ccc(N2C=Nc3ccc(C)c4nc(C)cc2c34)cc1	i	-10.1	i	i	i	i	-248.5%	64.5%	-52.5%	73.5%	60.5%	i
COc1ccc(NC(=S)NC(=O)c2ccc(Br)o2)cc1	i	i	i	i	i	i	nt	nt	nt	nt	nt	nt
Cc1cc(O)c(C(=O)Cc2csc(C)n2)c(O)c1	i	i	i	i	i	i	nt	nt	nt	nt	nt	nt
O=C(O)CCc1ccc(-c2cccs2)n1NC(=O)c1ccc(Cl)cc1Cl	i	i	i	i	i	i	nt	nt	nt	nt	nt	nt
O=C(NCCc1c[nH]c2ccccc12)C(=O)NCC1OCCCN1S(=O)(=O)c1ccc(F)cc1 (centres undefined)	i	i	i	i	i	i	nt	nt	nt	nt	nt	nt
COc1ccccc1Nc1nnc(SCC(=O)N2CCCC2=O)s1	i	-5.1	i	i	i	i	i	i	i	i	i	i
